Measured values published in paper PMC3148415 (Molecular pharmaceutics, 2011).

System: U87MG human glioma xenografts
Assay: Biodistribution in athymic nude mice bearing U87MG human glioma xenografts
Format: in vivo
Conditions: 4 h p.i., tail vein injection
How it was run: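 Female athymic nu/nu mice carried U87MG xenografts (5 × 10^6 cells s.c. in both upper shoulder flanks) and were used 4 weeks after inoculation. HPLC-purified 64Cu tracer in saline (~30 μCi/mL, 0.20 μm filtered) was given at ~3 μCi by tail vein. Five mice per time point (0.5, 1, 2, 4, 24 h p.i.) were killed by pentobarbital overdose. Heart blood and organs were weighed and γ-counted, giving %ID/g and %ID/organ.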

tumor uptake: 1.8 %ID/g
SMILES: [Cl][64Cu][Cl] [^64CuCl2]
